Source: ChEMBL document CHEMBL1123065, “Sleep-inducing N-alkyl-5-[m-(trifluoromethyl)phenyl]-5-hydroxy-2-pyrrolidinones and N-alkyl-3-(trifluoromethyl)cinnamamides” (J Med Chem, 1985)
Calls of active or inactive are those of the source. No cut-off for these calls is given here.

Assays:
Mus musculus [1] = test: Effective dose against loss of righting reflex in mice;10 mice per dose(ip); type: functional
How it was run: (§1)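 Mouse behaviour after ip dosing assessed by a modification of the method of ref 7; ataxia, docility and loss of righting reflex scored, 10 mice per dose, ED50 in mg/kg ip.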

Mus musculus [2] = test: Ability to reinduce anesthesia (70 mg/kg, iv) following recovery of loss of righting reflex obtained with hexobarbital.; type: functional
Mus musculus [3] = test: Effective dose against Mice ataxia, ip administration; type: functional; how it was run: as §1
[4] = Lethal dose was obtained by 2-h post administration (ip), using four male Royal Hart Wistar rats; type: toxicity, organism-based; details: rat, in vivo
How it was run: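 Male Royal Hart Wistar rats, 136-160 g, housed in pairs in wire cages, given compound ip; deaths read 2 h after dosing, four rats per compound; LD50 estimated by probit analysis.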

Mus musculus [5] = test: Effective dose against Mice docility, ip administration; type: functional; how it was run: as §1
Mus musculus [6] = test: Anticonvulsant activity against N-sulfamoylhexahydrozepine (10 mice were used per dose, ip); type: functional
How it was run: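 Mice given compound ip, 10 per dose, then challenged with N-sulfamoylhexahydroazepine by methods of ref 9; ED50 (mg/kg ip) for protection determined.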

Mus musculus [7] = test: Effective dose against loss of righting reflex in mice (10 mice per dose, ip); type: functional; how it was run: as §1
Mus musculus [8] = test: Ability to produce neurological deficit in the rotarod test (10 mice were used per dose, ip); type: functional
How it was run: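 Rotarod method of ref 10, intraperitoneal dosing, 10 mice per dose; neurological deficit scored and ND50 (mg/kg ip) derived.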

Monkey = test: Ratio of the oral dose of the test compound relative to that of methaqualone (15 mg/kg, po) to induce sleep in Cebus monkey; type: functional
How it was run: (§2)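 Cebus monkeys restrained in chairs within sound-attenuated cubicles; dosing per os at 5:00 p.m., five channels recorded, EEG over 13.5 h, Monday–Thursday, visually scored. Each animal its own control versus last 15 control nights (intragastric carboxymethylcellulose placebo). Value is oral dose of test substance relative to methaqualone 15 mg/kg po inducing sleep in the same monkey; NA = no sleep at any dose.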

[9] = Ratio of the oral dose of the test compound relative to that of methaqualone (15 mg/kg, po) to induce sleep in Cebus monkey;NA is Not Active.; type: functional, organism-based; how it was run: as §2
[10] = Ratio of the oral dose of the test compound relative to that of methaqualone (15 mg/kg, po) to induce sleep in Cebus monkey; NA is Not Active.; type: functional, organism-based; how it was run: as §2

Compound | ND50 (Mus musculus [1]) [mg/kg] | RD50 (Mus musculus [2]) [mg/kg] | ED50 (Mus musculus [3]) [mg/kg] | LD50 at 2 h [4] [mg/kg] | ED50 (Mus musculus [5]) [mg/kg] | ED50 (Mus musculus [6]) [mg/kg] | ED50 (Mus musculus [7]) [mg/kg] | ND50 (Mus musculus [8]) [mg/kg] | Sleep ratio (Monkey) | Ratio [9] | Ratio [10]
CCNC(=O)/C=C/c1cccc(C(F)(F)F)c1 | >75 | >75 | 90 | 333 |  |  |  |  |  |  | 
CNC(=O)/C=C(\C)c1cccc(C(F)(F)F)c1 |  | 56.3 | 87.5 | > 400 | 87.5 | > 75 | > 100 | >75 |  |  | 
CNC(=O)/C(C)=C/c1cccc(C(F)(F)F)c1 |  | 24.7 | 75 | 300 | 75 | 68.8 | > 100 | >75 | 0.3 |  | 
O=C1CCC(O)(c2cccc(C(F)(F)F)c2)N1 (stereo unspecified) |  | 150 | > 200 | > 400 | > 200 | > 200 | > 200 | >200 | 0.1 |  | 
CC(C)NC(=O)CCC(=O)c1cccc(C(F)(F)F)c1 |  | 126.9 | > 200 | > 400 | > 200 | > 150 | > 200 | >150 |  |  | 
Cc1ccccc1-n1c(C)nc2ccccc2c1=O [METHAQUALONE] |  | 21.9 | 34.4 | 565 | 35.6 | 31.5 | 39.8 | 31.5 | 1 |  | 
CN1C(=O)CCC1(O)c1ccccc1 (stereo unspecified) |  | 150 | > 200 | 300 | > 200 | 138 | > 200 | >200 |  |  | 
CN1C(=O)CCC1(O)c1ccc(C(F)(F)F)cc1 (stereo unspecified) |  | >200 | > 200 | > 400 | > 200 | 132 | > 200 | 140.5 |  |  | 
CCC(C)NC(=O)CCC(=O)c1cccc(C(F)(F)F)c1 (stereo unspecified) |  | >50 | > 200 | 300 | > 200 | > 200 | > 200 | >150 |  |  | 
NC(=O)/C=C/c1cccc(C(F)(F)F)c1 |  | 17.2 | 42.9 | 260 | 37.5 | 49.5 | 54.5 | 46.9 |  | inactive | 
CN(C)C(=O)CCC(=O)c1cccc(C(F)(F)F)c1 |  | 127.6 | > 50 | 300 | > 50 | > 37.5 | > 50 | >37.5 |  |  | 
CC(C)CNC(=O)CCC(=O)c1cccc(C(F)(F)F)c1 |  | >200 | > 200 | 162 | > 200 | > 200 | > 200 | >200 |  |  | 
CN1CCN(C(=O)CCC(=O)c2cccc(C(F)(F)F)c2)CC1 |  | >37.5 | > 50 | > 400 | > 50 | > 37.5 | > 50 | >37.5 |  |  | 
CN1C(=O)CCC1(O)c1cccc(C(F)(F)F)c1 (stereo unspecified) |  | 45.1 | 129 | 367 | 93.8 | 51.6 | 133 | 106.5 | 1 |  | 
CN1CCN(C(=O)/C=C/c2cccc(C(F)(F)F)c2)CC1 |  | >75 | > 100 | 300 | > 100 | > 75 | > 100 | >75 |  |  | 
O=C(/C=C/c1cccc(C(F)(F)F)c1)NCCO |  | 66.7 | 117 | 400 | 78.6 | 100 | 186 | 115.8 |  |  | 
CN1C(=O)CCC1(O)c1cccc(Cl)c1 (stereo unspecified) |  | >150 | 186 | > 400 | 158 | > 150 | > 200 | >150 |  |  | 
Cc1cccc(C2(O)CCC(=O)N2C)c1 (stereo unspecified) |  | 49.5 | 93 | 300 | 81.5 | 60.9 | 138 | 111.5 |  |  | inactive
CCCCN1C(=O)CCC1(O)c1cccc(C(F)(F)F)c1 (stereo unspecified) |  | 150 | > 200 | > 400 | > 200 | 183 | > 200 | >200 |  | inactive | 
O=C(/C=C/c1ccccc1)NCCO [IDROCILAMIDE] |  | 75 | 183 | > 400 | 183 | 117 | > 200 | >200 |  |  | 
CNC(=O)/C=C/c1cccc(C(F)(F)F)c1 |  | 76.3 | 120 | 275 | 92.9 | 84.1 | 200 | 149 | 0.5 |  | 
CCN1C(=O)CCC1(O)c1cccc(C(F)(F)F)c1 (stereo unspecified) |  | 68.8 | > 100 | > 400 | > 100 | > 75 | > 100 | >75 |  |  | inactive
O=C(CCC(=O)c1cccc(C(F)(F)F)c1)NC1CCCCC1 |  | >200 | > 200 | > 400 | > 200 | > 200 | > 200 | >200 |  |  | 
CCCN1C(=O)CCC1(O)c1cccc(C(F)(F)F)c1 (stereo unspecified) |  | 131.9 | > 200 | > 400 | > 200 | 150 | 200 | >200 |  |  | 
CN(C)C(=O)/C=C/c1cccc(C(F)(F)F)c1 | >75 | >75 | > 75 | 300 |  |  |  |  |  |  | 
CCC(O)CNC(=O)/C=C/c1cccc(C(F)(F)F)c1 (stereo unspecified) |  | 68.8 | 90 | 333 | 87.5 | 64.4 | 92.9 | 57.9 |  | inactive | 
